Reference: ChEMBL document CHEMBL3784969, “Pharmacokinetics of flutamide in patients with renal insufficiency” (Br J Clin Pharmacol, 1999)

Experiments:
[1] = Half life in patient with renal insufficiency at 250 mg, po administered first dose followed by 14 days wash out period and administered second dose 4 hrs prior to hemodialysis day measured during hemodialysis treatment by gas chromatography; type: ADME, organism-based; details: human, in vivo
In short: (§1)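 Group V haemodialysis males (CLcr <5 ml min−1 1.73 m−2). Single oral 250 mg flutamide (two 125 mg capsules) right after HD; after 14-day washout, same dose 4 h before HD lasting 2–4 h. Venous samples to 48 h, arterial/venous during HD, dialysate in hourly blocks. GC with 63Ni electron-capture detection. CL(HD) = dialysate Ae(HD)/arterial AUC(HD); renal CL = Ae(0,48)/AUC(0,48 h).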

Homo sapiens [2] = assay: Cmax in patient (6 patients) with renal insufficiency assessed as hydroxy flutamide at 250 mg, po administered as single dose 4 hrs prior to hemodialysis treatment measured at starting time of dialysis and post dialysis treatment by gas chromatography; type: ADME, organism-based; design: dose 250 mg, route oral; details: in vivo
Homo sapiens [3] = assay: Cmax in patient (7 patients) with renal insufficiency assessed as hydroxy flutamide at 250 mg, po administered as single dose by gas chromatography; type: ADME, organism-based; design: dose 250 mg, route oral; details: in vivo
Homo sapiens [4] = assay: Toxicity in patient with renal insufficiency assessed as dizziness at 250 mg, po administered as single dose; type: organism-based; details: in vivo
In short: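 26 male subjects in groups by 24 h creatinine clearance (normalized to body surface area): >80, 50–80, 30–49, 5–29, <5 ml min−1 1.73 m−2 on haemodialysis. Given as two 125 mg capsules after a 10 h fast, continued 4 h post-dose. Prescription drugs withheld for the same period. Subjects confined 12 h pre-dose to 48 h post-dose, with adverse events compared across renal-function groups.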

Homo sapiens [5] = assay: AUClast in patient (6 patients) with renal insufficiency assessed as hydroxy flutamide at 250 mg, po administered as single dose 4 hrs prior to hemodialysis treatment measured at starting time of dialysis and post dialysis treatment by gas chromatography; type: ADME, organism-based; design: dose 250 mg, time 0 - last, route oral; details: in vivo
Homo sapiens [6] = assay: Final time point in terminal phase in patient (6 patients) with renal insufficiency assessed as hydroxy flutamide at 250 mg, po administered as single dose by gas chromatography; type: ADME, organism-based; details: in vivo
In short: (§2)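 Males grouped by 24 h CLcr normalised to body surface area (>80, 50–80, 30–49, 5–29 ml min−1 1.73 m−2), fasted 10 h pre-dose and 4 h post-dose, given a single oral 250 mg flutamide dose. Plasma sampled 0–96 h; urine collected in blocks to 96 h. Flutamide and hydroxyflutamide measured by GC with electron-capture detection. Renal CL = Ae(0,96 h)/AUC(0,96 h); t1/2 = 0.693/λz.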

Homo sapiens [7] = assay: AUClast in patient (6 patients) with renal insufficiency at 250 mg, po assessed as hydroxy flutamide administered as single dose by gas chromatography; type: ADME, organism-based; design: dose 250 mg, time 0 - last, route oral; details: in vivo
Homo sapiens [8] = assay: AUC (0 to infinity) in patient (6 patients) with renal insufficiency assessed as hydroxy flutamide at 250 mg, po administered as single dose 4 hrs prior to hemodialysis treatment measured at starting time of dialysis and post dialysis treatment by gas chromatography; type: ADME, organism-based; design: dose 250 mg, time infinity, route oral; details: in vivo
[9] = Drug excretion in urine of patient (6 patients) with renal insufficiency at 250 mg, po administered as single dose by gas chromatography; type: ADME, organism-based; details: human, in vivo; in short: as §2
[10] = Drug excretion in urine of patient (6 patients) with renal insufficiency at 250 mg, po administered as single dose 4 hrs prior to hemodialysis treatment measured at starting time of dialysis and post dialysis treatment by gas chromatography; type: ADME, organism-based; details: human, in vivo; in short: as §1
[11] = Drug excretion in urine of patient (3 patients) with renal insufficiency assessed as hydroxy flutamide at 250 mg, po administered as single dose by gas chromatography; type: ADME, organism-based; details: human, in vivo; in short: as §2
[12] = Renal clearance in patient (6 patients) with renal insufficiency at 250 mg, po administered as single dose by gas chromatography; type: ADME, organism-based, Kidney; details: human, in vivo; in short: as §2
Homo sapiens [13] = assay: AUC (0 to 24 hrs) in patient (7 patients) with renal insufficiency assessed as hydroxy flutamide at 250 mg, po administered as single dose by gas chromatography; type: ADME, organism-based; design: dose 250 mg, time < 24 hr, route oral; details: in vivo
[14] = Cmax in patient (3 patients) with renal insufficiency at 250 mg, po administered as single dose by gas chromatography; type: ADME, organism-based; design: dose 250 mg, route oral; details: human, in vivo
[15] = Cmax in patient (4 patients) with renal insufficiency at 250 mg, po administered as single dose by gas chromatography; type: ADME, organism-based; design: dose 250 mg, route oral; details: human, in vivo
[16] = AUC (0 to 24 hrs) in patient (4 patients) with renal insufficiency at 250 mg, po administered as single dose by gas chromatography; type: ADME, organism-based; design: dose 250 mg, time < 24 hr, route oral; details: human, in vivo
Homo sapiens [17] = assay: AUC (0 to infinity) in patient (4 patients) with renal insufficiency at 250 mg, po assessed as hydroxy flutamide administered as single dose by gas chromatography; type: ADME, organism-based; design: dose 250 mg, time infinity, route oral; details: in vivo
Homo sapiens [18] = assay: Final time point in terminal phase in patient (6 patients) with renal insufficiency assessed as hydroxy flutamide at 250 mg, po administered as single dose 4 hrs prior to hemodialysis treatment measured at starting time of dialysis and post dialysis treatment by gas chromatography; type: ADME, organism-based; details: in vivo; in short: as §1
[19] = AUC (0 to 96 hrs) in patient (6 patients) with renal insufficiency at 250 mg, po administered as single dose 4 hrs prior to hemodialysis treatment measured at starting time of dialysis and post dialysis treatment by gas chromatography; type: ADME, organism-based; design: dose 250 mg, time < 96 hr, route oral; details: human, in vivo
[20] = AUClast in patient (4 patients) with renal insufficiency at 250 mg, po administered as single dose by gas chromatography; type: ADME, organism-based; design: dose 250 mg, time 0 - last, route oral; details: human, in vivo
[21] = Renal clearance in patient (7 patients) with renal insufficiency at 250 mg, po administered as single dose by gas chromatography; type: ADME, organism-based, Kidney; details: human, in vivo; in short: as §2
Homo sapiens [22] = assay: AUC (0 to 96 hrs) in patient (6 patients) with renal insufficiency at 250 mg, po assessed as hydroxy flutamide administered as single dose by gas chromatography; type: ADME, organism-based; design: dose 250 mg, time < 96 hr, route oral; details: in vivo
Homo sapiens [23] = assay: AUC (0 to infinity) in patient (6 patients) with renal insufficiency at 250 mg, po assessed as hydroxy flutamide administered as single dose by gas chromatography; type: ADME, organism-based; design: dose 250 mg, route oral, time infinity; details: in vivo
[24] = AUClast in patient (3 patients) with renal insufficiency at 250 mg, po administered as single dose by gas chromatography; type: ADME, organism-based; design: dose 250 mg, time 0 - last, route oral; details: human, in vivo
Homo sapiens [25] = assay: Tmax in patient (6 patients) with renal insufficiency assessed as hydroxy flutamide at 250 mg, po administered as single dose by gas chromatography; type: ADME, organism-based; details: in vivo; in short: as §2
Homo sapiens [26] = assay: AUC (0 to 24 hrs) in patient (6 patients) with renal insufficiency assessed as hydroxy flutamide at 250 mg, po administered as single dose by gas chromatography; type: ADME, organism-based; design: time < 24 hr, dose 250 mg, route oral; details: in vivo
Homo sapiens [27] = assay: Tmax in patient (7 patients) with renal insufficiency assessed as hydroxy flutamide at 250 mg, po administered as single dose by gas chromatography; type: ADME, organism-based; details: in vivo; in short: as §2
Homo sapiens [28] = assay: Tmax in patient (4 patients) with renal insufficiency assessed as hydroxy flutamide at 250 mg, po administered as single dose by gas chromatography; type: ADME, organism-based; details: in vivo; in short: as §2
Homo sapiens [29] = assay: Terminal half life in patient (6 patients) with renal insufficiency assessed as hydroxy flutamide at 250 mg, po administered as single dose by gas chromatography; type: ADME, organism-based; details: in vivo; in short: as §2
Homo sapiens [30] = assay: AUC (0 to 24 hrs) in patient (3 patients) with renal insufficiency assessed as hydroxy flutamide at 250 mg, po administered as single dose by gas chromatography; type: ADME, organism-based; design: dose 250 mg, time < 24 hr, route oral; details: in vivo
[31] = Drug excretion in urine of patient (6 patients) with renal insufficiency assessed as hydroxy flutamide at 250 mg, po administered as single dose 4 hrs prior to hemodialysis treatment measured at starting time of dialysis and post dialysis treatment by gas chromatography; type: ADME, organism-based; details: human, in vivo; in short: as §1

With `CC(C)C(=O)Nc1ccc([N+](=O)[O-])c(C(F)(F)F)c1` [FLUTAMIDE] as the compound, how does the half-life [1] read?
Its half-life is 4.3 h.

And the Cmax (Homo sapiens [2])?
Its Cmax is 869 ng/mL.

What about the Cmax (Homo sapiens [3]) of the same compound?
Its Cmax is 967 ng/mL.

And the Activity (Homo sapiens [4])?
The Activity was 15%.

What about the AUClast (Homo sapiens [5]) of the same compound?
Its AUClast is 5862 ng·h/mL.

What about the Time (Homo sapiens [6]) of the same compound?
Its Time is 46 h.

What about the AUClast (Homo sapiens [7]) of the same compound?
Its AUClast is 5476 ng·h/mL.

What about the AUC (Homo sapiens [8]) of the same compound?
The AUC was 5963 ng·h/mL.

And the Drug excretion [9]?
The Drug excretion was 24.4 µg.

What about the Drug excretion [10] of the same compound?
The Drug excretion was 0 µg.

And the Drug excretion [11]?
Its Drug excretion is 132 µg.

And the CL renal [12]?
The CL renal was 7.1 mL/min.

And the AUC (Homo sapiens [13])?
Its AUC is 4663 ng·h/mL.

And the Cmax [14]?
The Cmax was 41 ng/mL.

What about the Cmax [15] of the same compound?
Its Cmax is 44 ng/mL.

What about the AUC(0-t) at 24 h [16] of the same compound?
Its AUC(0-t) at 24 h is 107 ng·h/mL.

What about the AUC (Homo sapiens [17]) of the same compound?
The AUC was 6499 ng·h/mL.

And the Time (Homo sapiens [18])?
Its Time is 43 h.

What about the AUC(0-t) at 96 h [19] of the same compound?
Its AUC(0-t) at 96 h is 217 ng·h/mL.

What about the AUC(0-t) [20] of the same compound?
Its AUC(0-t) is 79 ng·h/mL.

What about the CL renal [21] of the same compound?
Its CL renal is 22.8 mL/min.

What about the AUC (Homo sapiens [22]) of the same compound?
Its AUC is 5527 ng·h/mL.

What about the AUC (Homo sapiens [23]) of the same compound?
The AUC was 5527 ng·h/mL.

What about the AUC(0-t) [24] of the same compound?
The AUC(0-t) was 74 ng·h/mL.

What about the Tmax (Homo sapiens [25]) of the same compound?
Its Tmax is 1.9 h.

What about the AUC (Homo sapiens [26]) of the same compound?
The AUC was 5132 ng·h/mL.

What about the Tmax (Homo sapiens [27]) of the same compound?
Its Tmax is 2.3 h.

And the Tmax (Homo sapiens [28])?
The Tmax was 3 h.

What about the “beta t1/2” value (Homo sapiens [29]) of the same compound?
Its value is 7.3 h.

What about the AUC (Homo sapiens [30]) of the same compound?
The AUC was 6166 ng·h/mL.

And the Drug excretion [31]?
Its Drug excretion is 5 µg.
